How the values were obtained:
[1] = test system: GCRC-2076 PDX; assay: Orthotopic TNBC PDX GCRC-2076; type: in vivo, mouse; conditions: for median survival: GCRC-2076 at 0.5x MTD, vehicle 30 days
In short: (§1)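 PDX tumor fragments (1–1.5 mm3) were implanted into the left fat pad of female NSG mice (6–8 weeks), passaged ≤8 times. Mice were randomized at 100–250 mm3 and treated iv once weekly for 4 weeks, with doses set as fractions of each agent's MTD. Caliper volume was calculated as 4/3π[(a/2)×(b/2)^2]. Kaplan–Meier log-rank and Student's t-test were used.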

[2] = test system: GCRC-1945; assay: Brain metastatic tumor model, intracranial GCRC-1945 in NSG mice; type: in vivo, mouse; conditions: for body weight loss: GCRC-1945 brain model, DZ-2384 10 mg/kg, paclitaxel 40 mg/kg
In short: (§2)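 Cells were implanted intracranially into the right frontal lobe of female NSG mice (6–8 weeks): MDA-MB-231-BrM2 at 7.5×10^4 cells, or luciferase-expressing GCRC-1945 at 1×10^5 cells. Mice were randomized by bioluminescent tumor burden, then dosed iv biweekly for 2 weeks in cremophor EL:ethanol:saline (5:5:90). Imaging was weekly (D-luciferin 150 mg/kg ip, 10 min prior; photon flux). Survival was analysed by Kaplan–Meier log-rank and weights tracked.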

[3] = test system: GCRC-1945 PDX; assay: Orthotopic TNBC PDX GCRC-1945 model in NSG mice; type: in vivo, mouse; conditions: for median survival: GCRC-1945 at MED (DZ-2384 1.25 mg/kg, paclitaxel 10 mg/kg), vehicle 36 days
In short: as §1

[4] = test system: MDA-MB-231-BrM2; assay: Brain metastatic tumor model, intracranial MDA-MB-231-BrM2 in NSG mice; type: in vivo, mouse; conditions: for body weight loss: MDA-MB-231-BrM2 brain model, DZ-2384 10 mg/kg, paclitaxel 40 mg/kg
In short: as §2

[5] = Maximum tolerated dose in nontumor bearing NSG mice; type: in vivo, mouse
In short: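 Each compound was given to four mice of the relevant strain as four biweekly iv injections. General condition was checked at least three times weekly. Endpoints were >20% weight loss for more than three consecutive days, death, or severe distress. Weights, clinical signs and survival were recorded until 1 week after the last dose.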

[6] = type: in vivo, mouse
In short: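 Female NSG mice bearing MDA-MB-231-BrM2 mammary fat pad tumors received a single iv bolus of 10 or 40 mg/kg, depending on compound, in cremophor:ethanol:saline (5:5:90); n=4 per time point. Sampling was at 0–24 h. Plasma was taken, then mice were perfused with 20 ml saline via the left ventricle before brain, heart, lung and tumor harvest. Homogenates were measured by LC–MS/MS; tissue/plasma AUC0–∞ ratios were calculated.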

[7] = test system: MDA-MB-231-LM2 lung metastases; assay: MDA-MB-231-LM2 lung metastases model in SCID-beige mice; type: in vivo, mouse; conditions: for antitumor effect: MDA-MB-231-LM2, DZ-2384 0.5, 1.5, 4.5 mg/kg, docetaxel 2, 4 mg/kg
In short: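 Female SCID-beige mice (6–8 weeks) received 2.5×10^5 MDA-MB-231-LM2 cells via lateral tail vein. About 2 weeks later, mice with confirmed lung metastases were randomized by bioluminescent burden. They then got four biweekly iv injections in cremophor EL:ethanol:saline (5:5:90). Weekly imaging used D-luciferin 150 mg/kg ip. Survival was analysed by Kaplan–Meier log-rank; body weight was measured 2–3 times weekly.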

[8] = patients receiving docetaxel 100 mg/m^2 for TNBC; cited from earlier work
[9] = cited from earlier work
[10] = test system: RenCa tumors; assay: RenCa syngeneic renal carcinoma model in Balb/c mice; type: in vivo, mouse; conditions: within the first 18 days of treatment
In short: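 Balb/c mice (6–8 weeks) were injected with 2.5×10^5 RenCa cells in the left lower flank, then randomized at 100–150 mm3 (n=7/group). On day 1 they got a single iv dose of test compound (14 mg/kg) or cremophor EL:ethanol:saline vehicle. From 4 days later, they received biweekly ip anti-CTLA-4 (9H10) or rat IgG2a isotype (2A3) at 10 mg/kg for 2 weeks. Individual tumor volumes were measured 2–3 times weekly.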

## CC(=O)O[C@H]1C(=O)[C@@]2(C)[C@H]([C@H](OC(=O)c3ccccc3)[C@]3(O)C[C@H](OC(=O)[C@H](O)[C@@H](NC(=O)c4ccccc4)c4ccccc4)C(C)=C1C3(C)C)[C@]1(OC(C)=O)CO[C@@H]1C[C@@H]2O [paclitaxel, reference compound]
[1]; GCRC-2076, 0.25x MTD
  antitumor efficacy: not effective
[1]
  median survival: 69 days
[2]
  body weight loss: less than 10%
[3]; GCRC-1945, 0.5x MTD
  antitumor efficacy: equally effective
[3]
  median survival: 53 days
[4]
  body weight loss: less than 10%
[5]; NSG, mouse, in vivo, iv
  MTD at 2 weeks: 40 mg/kg
[6]; female, NSG, mouse, tumor, iv, 40 mg/kg
  half-life: 19.1 h

## CC(=O)O[C@@]12CO[C@@H]1C[C@H](O)[C@@]1(C)C(=O)[C@H](O)C3=C(C)[C@@H](OC(=O)[C@H](O)[C@@H](NC(=O)OC(C)(C)C)c4ccccc4)C[C@@](O)([C@@H](OC(=O)c4ccccc4)[C@H]21)C3(C)C [docetaxel, reference compound]
[7]
  antitumor effect: effective at only the 4 mg/kg dose
[7]; MDA-MB-231-LM2 model, 4 mg/kg docetaxel (MED)
  weight loss: more than 10%
[8]
  exposure in patients: 4810 to 5200 ng·h/mL
[9]; rat, docetaxel 10 mg/kg (lowest dose tested)
  loss in digital and caudal nerve conduction velocity: 12–23%

## CC(C)[C@H](O)C(=O)N[C@H]1Cc2ccc3c(c2)[C@]2(C4=C(c5nc(CO)co5)N=C(O4)[C@H](C(C)(C)C)NC1=O)c1cc(F)ccc1N[C@@H]2O3 [DZ-2384]
[7]; MDA-MB-231-LM2, 4.5 mg/kg, 5 months after treatment initiation
  tumor free mice (bioimaging): four of nine
[7]; MDA-MB-231-LM2, 4.5 mg/kg, vehicle 37 days
  median survival: more than 150 days
[7]
  antitumor effect: profound antitumor effect at all doses tested
[1]; GCRC-2076, 0.25x and 0.5x MTD
  antitumor efficacy: more effective than paclitaxel
[1]
  median survival: 88 days
[2]
  body weight loss: less than 10%
[2]; intracranial GCRC-1945, MTD, iv biweekly for 2 weeks
  efficacy (tumor burden, median survival vs vehicle): efficacious
[3]; GCRC-1945, 0.125x and 0.25x MTD
  antitumor efficacy: more effective than paclitaxel
[3]; GCRC-1945, 0.5x MTD
  antitumor efficacy: equally effective
[3]
  median survival: 71 days
[4]
  body weight loss: less than 10%
[4]; intracranial MDA-MB-231-BrM2, MTD, iv biweekly for 2 weeks
  efficacy (tumor burden, median survival vs vehicle): efficacious
[5]; nontumor bearing NSG mice, iv biweekly for 2 weeks
  maximum tolerated dose (MTD): 10 mg/kg
[10]
  effect on tumor volume relative to vehicle control: modest effects on tumor volume
[6]; AUC ratio brain/plasma, single iv dose at MTD, NSG mice
  proportion that accumulates in the brain relative to plasma exposure: 15%
[6]; AUC ratio tumor/plasma, single iv dose at MTD, NSG mice
  accumulation in tumor tissue relative to plasma: 18 fold
[6]; single iv dose at MTD, NSG mice
  maximum concentration (Cmax) ratio in tumor relative to plasma: 1.3
[9]; rat model of peripheral neuropathy, effective levels
  effects on peripheral nerves: no detrimental effects on peripheral nerves
